# Data taken from ChEMBL document CHEMBL1828561, “Identification of a potent and selective free fatty acid receptor 1 (FFA1/GPR40) agonist with favorable physicochemical and in vitro ADME properties” (J Med Chem, 2011).
# Calls of active or inactive are those of the source. The calls are words filed in the database; no cut-off is given here.
# What was measured:
# [1] = Chemical stability of the compound in PBS at 37 degC for 12 days; type: physicochemical; settings: read-out: Stability
# Summary of the method: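 Stability followed in PBS at 37 °C over 12 days.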
# [2] = molecular target: Free fatty acid receptor 1 (Rattus norvegicus) (UniProt Q8K3T4); assay: Agonist activity at FFA1 receptor in rat INS-1E cells assessed as movement of cellular constitiuent at 0.3 uM by DMR assay in the presence of trans-1-oxo-3-(4-phenoxyphenyl)-2-propyl-1,2,3,4-tetrahydroisoquinoline-4-carboxylic acid; type: functional, cell-based
# Summary of the method: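 Label-free DMR on an Epic optical biosensor. Rat INS-1E cells, 30 000/well on fibronectin-coated 384-well sensor plates, cultured 20–24 h to confluence. Washed in HBSS/20 mM HEPES and equilibrated 1 h at 28 °C. Baseline read, compound added, wavelength shift (pm) monitored ≥5000 s. Antagonist line: 0.3 μM agonist with the FFA1 antagonist over a concentration range, pIC50 derived, n = 4.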
# 1321-N1 [3] = assay: Selectivity for human FFA1 receptor expressed in human 1321N1 cells over NOP receptor; type: cell-based
# [4] = molecular target: Free fatty acid receptor 1 (Rattus norvegicus) (UniProt Q8K3T4); assay: Agonist activity at FFA1 receptor in rat INS-1E cells assessed as increase in glucose-stimulated insulin production at 10 uM after 1 hr by radioimmunoassay in presence of 12 mM glucose; type: functional, cell-based
# Summary of the method: (§1)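 Rat INS-1E cells seeded at 100 000 cells/mL in 24-well plates for 2 days. Incubated 1 h at 37 °C in pH 7.4 HEPES-bicarbonate saline with 1 mM CaCl2 and 0.5 g/L fatty-acid-free BSA plus test substance. Secreted insulin and acid-ethanol-extracted content measured by radioimmunoassay. Mean ± SE, n = 8.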
# 1321-N1 [5] = assay: Selectivity for human FFA1 receptor expressed in human 1321N1 cells over norepinephrine transporter; type: cell-based
# 1321-N1 [6] = assay: Selectivity for human FFA1 receptor expressed in human 1321N1 cells over 5HT2B receptor; type: cell-based
# [7] = Permeability across methotrexate treated human HT-29 cells assessed as compound recovery; type: ADME, cell-based; settings: read-out: Activity
# Summary of the method: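 HT29-MTX mucus-producing cells, passage 32, grown 23 days (TEER > 750 Ω cm²). Compound at 100 μM (10 mM DMSO stock diluted 1:100 in buffer). […] Non-permeated drug measured for recovery. Monolayer integrity checked by 20 μM carboxyfluorescein after 1 h and TEER.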
# [8] = Octanol-phosphate buffer partition coefficient, log D of the compound at pH 7.4 by HPLC analysis; type: physicochemical
# [9] = Octanol-water partition coefficient, log D of the compound at pH 7.4 by HPLC analysis; type: physicochemical
# Summary of the method: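 Distribution between n-octanol and water (PBS), pH 7.4, determined experimentally.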
# 1321-N1 [10] = assay: Selectivity for human FFA1 receptor expressed in human 1321N1 cells over Delta2 receptor; type: cell-based
# 1321-N1 [11] = assay: Selectivity for human FFA1 receptor expressed in human 1321N1 cells over V1a receptor; type: cell-based
# 1321-N1 [12] = assay: Selectivity for human FFA1 receptor expressed in human 1321N1 cells over sst receptor; type: cell-based
# 1321-N1 [13] = assay: Selectivity for human FFA1 receptor expressed in human 1321N1 cells over D1 receptor; type: cell-based
# [14] = molecular target: T1, Free fatty acid receptor 1 (Homo sapiens, UniProt O14842); assay: Agonist activity at human FFA1 receptor expressed in human 1321N1 cells assessed as calcium mobilization by fluorescence spectrophotometry; type: functional, cell-based
# 1321-N1 [15] = assay: Selectivity for human FFA1 receptor expressed in human 1321N1 cells over TP receptor; type: cell-based
# 1321-N1 [16] = assay: Selectivity for human FFA1 receptor expressed in human 1321N1 cells over A1 receptor; type: cell-based
# 1321-N1 [17] = assay: Selectivity for human FFA1 receptor expressed in human 1321N1 cells over MC4 receptor; type: cell-based
# [18] = molecular target: T1, Free fatty acid receptor 1; assay: Agonist activity at human FFA1 receptor expressed in human HEK293 assessed as movement of cellular constitiuent by DMR assay; type: functional, cell-based
# Summary of the method: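 FFA1-HEK cells (doxycycline-inducible FLAG-hFFA1, HEK293), 15 000/well on fibronectin-coated 384-well Epic plates, 20–24 h culture. Washed in HBSS/20 mM HEPES, equilibrated 1 h at 28 °C, baseline read, compound added.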
# 1321-N1 [19] = assay: Selectivity for human FFA1 receptor expressed in human 1321N1 cells over M1 receptor; type: cell-based
# 1321-N1 [20] = assay: Selectivity for human FFA1 receptor expressed in human 1321N1 cells over 5HT transporter; type: cell-based
# 1321-N1 [21] = assay: Selectivity for human FFA1 receptor expressed in human 1321N1 cells over Kv channel; type: cell-based
# 1321-N1 [22] = assay: Selectivity for human FFA1 receptor expressed in human 1321N1 cells over 5HT1A receptor; type: cell-based
# 1321-N1 [23] = assay: Selectivity for human FFA1 receptor expressed in human 1321N1 cells over CCK1 receptor; type: cell-based
# HEK293 = assay: Selectivity for human FFA1 receptor expressed in human 1321N1 cells over human FFA3 receptor expressed in HEK293 cells at 10 uM; type: cell-based
# [24] = Inhibition of P-glycoprotein at 100 uM
# Summary of the method: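 P-glycoprotein inhibition tested at 100 μM compound.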
# [25] = molecular target: T1, Free fatty acid receptor 1; assay: Agonist activity at human FFA1 receptor expressed in human 1321N1 cells assessed as calcium mobilization by fluorescence spectrophotometry relative to 10 uM TUG-20; type: functional, cell-based
# Summary of the method: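 Human FFA1 stably expressed in 1321N1 cells kept under G418 selection, 30000–40000 cells/well. After 24 h, washed in Krebs-HEPES pH 7.4 and loaded 1 h at 37 °C with 1.5 μM Oregon Green 488 BAPTA-1/AM. Compound injected at 10-fold concentration at 37 °C; fluorescence ex 485/em 520 nm over 50 × 0.4 s. Efficacy as % of maximal response to 10 μM TUG-20.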
# 1321-N1 [26] = assay: Selectivity for human FFA1 receptor expressed in human 1321N1 cells over M3 receptor; type: cell-based
# 1321-N1 [27] = assay: Selectivity for human FFA1 receptor expressed in human 1321N1 cells over CB1 receptor; type: cell-based
# CYP2C9 = CYP2C9 (Homo sapiens, UniProt P11712); assay: Inhibition of CYP2C9 at 10 uM; type: ADME
# 1321-N1 [28] = assay: Selectivity for human FFA1 receptor expressed in human 1321N1 cells over 5HT2A receptor; type: cell-based
# [29] = molecular target: Free fatty acid receptor 1 (Rattus norvegicus) (UniProt Q8K3T4); assay: Agonist activity at FFA1 receptor in rat INS-1E cells assessed as increase in glucose-stimulated insulin production at 10 uM after 1 hr by radioimmunoassay in presence of 2.8 mM glucose; type: functional, cell-based; summary of the method: as §1
# 1321-N1 [30] = assay: Selectivity for human FFA1 receptor expressed in human 1321N1 cells over A3 receptor; type: cell-based
# CYP2D6 = CYP2D6 (Homo sapiens, UniProt P10635); assay: Inhibition of CYP2D6 at 10 uM; type: ADME
# 1321-N1 [31] = assay: Selectivity for human FFA1 receptor expressed in human 1321N1 cells over A2A receptor; type: cell-based
# 1321-N1 [32] = assay: Selectivity for human FFA1 receptor expressed in human 1321N1 cells over alpha2 receptor; type: cell-based
# CYP3A4 = CYP3A4 (Homo sapiens, UniProt P08684); assay: Inhibition of CYP3A4 at 10 uM; type: ADME
# 1321-N1 [33] = assay: Selectivity for human FFA1 receptor expressed in human 1321N1 cells over NK3 receptor; type: cell-based
# 1321-N1 [34] = assay: Selectivity for human FFA1 receptor expressed in human 1321N1 cells over GABA receptor; type: cell-based
# 1321-N1 [35] = assay: Selectivity for human FFA1 receptor expressed in human 1321N1 cells over beta2 receptor; type: cell-based
# Sequence of Free fatty acid receptor 1 (Rattus norvegicus) (Q8K3T4 whole entry): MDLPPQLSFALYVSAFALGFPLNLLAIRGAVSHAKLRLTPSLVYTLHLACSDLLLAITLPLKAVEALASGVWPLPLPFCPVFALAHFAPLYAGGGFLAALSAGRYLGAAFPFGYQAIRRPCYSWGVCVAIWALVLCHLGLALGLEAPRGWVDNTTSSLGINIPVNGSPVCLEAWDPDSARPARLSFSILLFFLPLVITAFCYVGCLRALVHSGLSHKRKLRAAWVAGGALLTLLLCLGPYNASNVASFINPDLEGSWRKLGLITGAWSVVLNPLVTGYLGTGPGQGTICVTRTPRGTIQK
# T1 sequence (O14842 whole entry): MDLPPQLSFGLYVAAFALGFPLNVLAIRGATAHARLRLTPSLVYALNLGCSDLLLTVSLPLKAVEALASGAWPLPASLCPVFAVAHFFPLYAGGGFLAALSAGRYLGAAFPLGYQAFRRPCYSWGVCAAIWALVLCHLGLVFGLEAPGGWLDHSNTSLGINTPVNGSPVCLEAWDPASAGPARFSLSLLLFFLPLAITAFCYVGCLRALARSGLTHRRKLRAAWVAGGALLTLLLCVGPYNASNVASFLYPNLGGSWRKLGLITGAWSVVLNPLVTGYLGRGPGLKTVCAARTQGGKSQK
# Sequence of CYP3A4 (P08684 whole entry): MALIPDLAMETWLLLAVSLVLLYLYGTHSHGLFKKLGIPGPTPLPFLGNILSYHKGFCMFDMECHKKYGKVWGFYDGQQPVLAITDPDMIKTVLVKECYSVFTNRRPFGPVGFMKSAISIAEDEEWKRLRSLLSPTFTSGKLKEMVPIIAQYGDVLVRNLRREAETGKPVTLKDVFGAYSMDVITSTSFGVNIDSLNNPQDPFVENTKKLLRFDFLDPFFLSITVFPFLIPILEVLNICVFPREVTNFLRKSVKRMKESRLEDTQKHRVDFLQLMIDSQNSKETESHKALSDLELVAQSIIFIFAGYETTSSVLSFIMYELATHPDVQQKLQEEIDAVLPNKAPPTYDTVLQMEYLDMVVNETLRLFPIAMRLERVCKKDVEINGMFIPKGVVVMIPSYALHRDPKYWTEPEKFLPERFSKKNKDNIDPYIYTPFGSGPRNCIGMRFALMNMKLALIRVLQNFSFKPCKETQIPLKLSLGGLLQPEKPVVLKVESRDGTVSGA
# Sequence of CYP2C9 (P11712 whole entry): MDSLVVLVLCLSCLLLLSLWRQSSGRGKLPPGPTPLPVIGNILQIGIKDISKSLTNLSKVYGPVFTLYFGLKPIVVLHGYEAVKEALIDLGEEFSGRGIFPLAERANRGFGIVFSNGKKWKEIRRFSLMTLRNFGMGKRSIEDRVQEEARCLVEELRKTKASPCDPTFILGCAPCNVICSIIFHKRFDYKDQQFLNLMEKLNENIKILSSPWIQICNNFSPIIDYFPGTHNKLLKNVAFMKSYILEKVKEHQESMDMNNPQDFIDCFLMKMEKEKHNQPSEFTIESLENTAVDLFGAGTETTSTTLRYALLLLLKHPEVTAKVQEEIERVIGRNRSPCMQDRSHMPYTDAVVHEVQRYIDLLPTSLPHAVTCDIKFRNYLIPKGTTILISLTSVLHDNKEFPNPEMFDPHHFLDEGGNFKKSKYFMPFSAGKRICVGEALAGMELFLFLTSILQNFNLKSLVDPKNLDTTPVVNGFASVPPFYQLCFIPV
# Sequence of CYP2D6 (P10635 whole entry): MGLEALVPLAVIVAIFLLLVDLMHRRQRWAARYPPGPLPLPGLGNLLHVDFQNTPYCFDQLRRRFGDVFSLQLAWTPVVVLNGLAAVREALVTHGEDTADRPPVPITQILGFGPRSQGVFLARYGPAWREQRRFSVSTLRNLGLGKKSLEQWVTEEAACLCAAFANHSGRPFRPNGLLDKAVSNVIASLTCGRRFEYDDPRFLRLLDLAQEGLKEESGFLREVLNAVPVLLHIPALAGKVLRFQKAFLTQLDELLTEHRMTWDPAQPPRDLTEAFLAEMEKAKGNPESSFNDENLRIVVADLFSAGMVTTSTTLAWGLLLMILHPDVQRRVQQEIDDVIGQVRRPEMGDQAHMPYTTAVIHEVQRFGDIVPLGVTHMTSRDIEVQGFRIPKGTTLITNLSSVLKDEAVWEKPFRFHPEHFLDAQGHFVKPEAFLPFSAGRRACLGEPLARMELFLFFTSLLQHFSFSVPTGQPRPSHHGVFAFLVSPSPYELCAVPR
smiles,measurement,setting,value
O=C(O)CCc1ccc(C#Cc2cc(Cl)nc(Cl)c2)cc1,remaining at 288 h,[1],99.9%
same,Activity,[2],inactive
same,Selectivity ratio,1321-N1 [3],> 100
same,Activity,[4],60%
same,Selectivity ratio,1321-N1 [5],> 100
same,Selectivity ratio,1321-N1 [6],> 100
same,recovery,[7],63%
same,logD,[8],1.97
same,logD,[9],1.97
same,Selectivity ratio,1321-N1 [10],> 100
same,Selectivity ratio,1321-N1 [11],> 100
same,Selectivity ratio,1321-N1 [12],> 100
same,Selectivity ratio,1321-N1 [13],> 100
same,EC50,[14],0.0407 µM
same,Selectivity ratio,1321-N1 [15],> 100
same,Selectivity ratio,1321-N1 [16],> 100
same,Selectivity ratio,1321-N1 [17],> 100
same,Activity,[18],Active
same,Selectivity ratio,1321-N1 [19],> 100
same,Selectivity ratio,1321-N1 [20],> 100
same,Selectivity ratio,1321-N1 [21],> 100
same,Selectivity ratio,1321-N1 [22],> 100
same,Selectivity ratio,1321-N1 [23],> 100
same,Selectivity ratio,HEK293,> 100
same,inhibition,[24],-1.9%
same,Efficacy,[25],103%
same,Selectivity ratio,1321-N1 [26],> 100
same,Selectivity ratio,1321-N1 [27],> 100
same,inhibition at 10 µM,CYP2C9,-4%
same,Selectivity ratio,1321-N1 [28],> 100
same,Activity,[29],inactive
same,Selectivity ratio,1321-N1 [30],> 100
same,inhibition at 10 µM,CYP2D6,5%
same,Selectivity ratio,1321-N1 [31],> 100
same,Selectivity ratio,1321-N1 [32],> 100
same,inhibition at 10 µM,CYP3A4,5%
same,Selectivity ratio,1321-N1 [33],> 100
same,Selectivity ratio,1321-N1 [34],> 100
same,Selectivity ratio,1321-N1 [35],> 100
